In ChEMBL document CHEMBL4265959, “Targeting heme Oxygenase-1 with hybrid compounds to overcome Imatinib resistance in chronic myeloid leukemia cell lines” (Eur J Med Chem, 2018):
Each block holds one molecule with its values, some of them ahead of it. The source made the active and inactive calls. The calls are words filed in the database; no cut-off is given here.

Key:
[1] = system: K562; experiment: Cytotoxicity against imatinib-sensitive human K562 cells assessed as decrease in cell viability after 24 hrs by XTT assay; format: functional, cell-based; settings: K562, 24 h
Procedure, shortened: (§1)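 K562R (imatinib-resistant) or K562S cells seeded at 1×10^4/well in phenol red-free RPMI, left 24 h, then exposed 24 h to various concentrations. XTT reagent added, 2 h incubation, absorbance at 450 nm; IC50 reported. Mean ± SD, four experiments in triplicate.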

[2] = molecular target: Bcr/Abl fusion protein (Homo sapiens) (UniProt P00519+P11274); experiment: Inhibition of BCR-ABL in human K562R cells assessed as decrease in CrKL phosphorylation at 10 uM by immuno blot analysis; format: cell-based
Bcr/Abl fusion protein (Homo sapiens), sequence (P00519 whole entry, looked up, the tested form may be a part): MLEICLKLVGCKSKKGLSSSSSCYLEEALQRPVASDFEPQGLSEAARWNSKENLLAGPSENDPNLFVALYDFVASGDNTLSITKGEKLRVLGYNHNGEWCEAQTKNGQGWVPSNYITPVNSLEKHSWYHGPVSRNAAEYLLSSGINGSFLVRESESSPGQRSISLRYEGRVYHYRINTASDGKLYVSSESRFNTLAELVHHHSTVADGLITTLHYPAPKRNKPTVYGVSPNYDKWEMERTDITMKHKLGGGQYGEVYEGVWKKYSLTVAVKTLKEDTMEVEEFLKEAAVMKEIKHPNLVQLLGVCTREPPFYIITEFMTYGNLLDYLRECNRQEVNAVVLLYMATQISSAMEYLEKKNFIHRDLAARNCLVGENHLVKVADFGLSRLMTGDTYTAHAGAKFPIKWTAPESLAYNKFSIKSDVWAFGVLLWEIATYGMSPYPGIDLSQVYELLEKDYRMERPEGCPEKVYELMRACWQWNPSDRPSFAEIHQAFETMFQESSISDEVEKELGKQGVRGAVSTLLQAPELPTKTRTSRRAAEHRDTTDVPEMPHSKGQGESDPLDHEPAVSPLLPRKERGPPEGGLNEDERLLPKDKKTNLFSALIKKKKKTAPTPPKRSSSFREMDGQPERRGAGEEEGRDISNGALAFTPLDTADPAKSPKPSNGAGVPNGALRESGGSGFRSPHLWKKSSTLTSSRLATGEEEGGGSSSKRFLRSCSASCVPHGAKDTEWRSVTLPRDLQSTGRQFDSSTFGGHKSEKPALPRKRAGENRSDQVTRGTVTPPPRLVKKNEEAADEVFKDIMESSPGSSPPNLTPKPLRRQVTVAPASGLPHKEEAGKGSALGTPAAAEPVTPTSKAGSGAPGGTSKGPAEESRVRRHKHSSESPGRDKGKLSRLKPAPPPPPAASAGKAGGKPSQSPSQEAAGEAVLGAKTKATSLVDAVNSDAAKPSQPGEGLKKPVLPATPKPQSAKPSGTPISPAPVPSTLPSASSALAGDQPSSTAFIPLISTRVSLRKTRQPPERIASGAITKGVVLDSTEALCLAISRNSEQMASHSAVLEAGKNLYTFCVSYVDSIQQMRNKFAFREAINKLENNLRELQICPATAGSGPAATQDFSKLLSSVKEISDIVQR
Bcr/Abl fusion protein (Homo sapiens), sequence (P11274 whole entry, looked up, the tested form may be a part): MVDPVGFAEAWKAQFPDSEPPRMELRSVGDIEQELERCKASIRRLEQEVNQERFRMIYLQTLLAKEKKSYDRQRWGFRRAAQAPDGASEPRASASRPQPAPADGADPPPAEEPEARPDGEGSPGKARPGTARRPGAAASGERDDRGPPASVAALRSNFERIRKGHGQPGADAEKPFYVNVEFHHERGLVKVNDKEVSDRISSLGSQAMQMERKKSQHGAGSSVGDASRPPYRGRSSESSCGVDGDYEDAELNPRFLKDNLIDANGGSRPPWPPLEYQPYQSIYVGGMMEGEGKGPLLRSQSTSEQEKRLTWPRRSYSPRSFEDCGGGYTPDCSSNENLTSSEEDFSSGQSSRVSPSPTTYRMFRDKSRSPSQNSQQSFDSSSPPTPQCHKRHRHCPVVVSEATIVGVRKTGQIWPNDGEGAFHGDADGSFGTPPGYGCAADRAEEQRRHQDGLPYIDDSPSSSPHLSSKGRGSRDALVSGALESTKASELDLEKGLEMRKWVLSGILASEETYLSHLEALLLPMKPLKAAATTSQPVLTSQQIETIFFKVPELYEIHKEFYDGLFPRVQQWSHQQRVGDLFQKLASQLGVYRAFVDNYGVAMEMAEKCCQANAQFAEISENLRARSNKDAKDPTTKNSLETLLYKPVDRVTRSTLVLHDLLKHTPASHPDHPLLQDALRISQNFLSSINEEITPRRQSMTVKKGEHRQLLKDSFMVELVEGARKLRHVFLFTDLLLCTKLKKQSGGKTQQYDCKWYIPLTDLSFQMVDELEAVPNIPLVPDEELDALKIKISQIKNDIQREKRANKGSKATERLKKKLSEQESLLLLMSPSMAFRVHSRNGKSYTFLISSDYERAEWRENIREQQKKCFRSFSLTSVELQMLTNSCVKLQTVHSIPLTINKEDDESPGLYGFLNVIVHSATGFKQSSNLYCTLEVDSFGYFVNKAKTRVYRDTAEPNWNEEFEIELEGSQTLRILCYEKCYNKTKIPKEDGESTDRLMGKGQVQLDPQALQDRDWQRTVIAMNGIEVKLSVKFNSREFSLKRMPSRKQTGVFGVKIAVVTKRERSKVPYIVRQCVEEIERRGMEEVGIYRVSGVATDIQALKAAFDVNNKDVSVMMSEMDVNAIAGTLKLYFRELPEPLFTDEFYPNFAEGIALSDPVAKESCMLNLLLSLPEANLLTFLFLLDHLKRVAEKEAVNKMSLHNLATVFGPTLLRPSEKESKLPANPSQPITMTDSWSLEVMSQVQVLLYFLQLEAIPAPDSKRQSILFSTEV
Procedure, shortened: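 K562R cells treated 24 h at 10 μM and lysed. 20 μg protein separated on SDS-PAGE, transferred to nitrocellulose and probed with anti-CrkL and anti-pCrkL (1:1,000), then infrared-dye secondary antibody. Densitometry gives pCrkL/CrkL ratio as fold of untreated control. Four experiments in triplicate.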

[3] = system: K-562R; experiment: Cytotoxicity against human K562R cells assessed as decrease in cell viability after 24 hrs by XTT assay; format: functional, cell-based; procedure, shortened: as §1
[4] = molecular target: T1, Heme oxygenase 1 (Rattus norvegicus, UniProt P06762); experiment: Inhibition of heme oxygenase 1 in Sprague-Dawley rat spleen microsomal fraction assessed as decrease in bilirubin formation using hemin as substrate after 60 mins by spectrophotometric method
T1 sequence (P06762 whole entry): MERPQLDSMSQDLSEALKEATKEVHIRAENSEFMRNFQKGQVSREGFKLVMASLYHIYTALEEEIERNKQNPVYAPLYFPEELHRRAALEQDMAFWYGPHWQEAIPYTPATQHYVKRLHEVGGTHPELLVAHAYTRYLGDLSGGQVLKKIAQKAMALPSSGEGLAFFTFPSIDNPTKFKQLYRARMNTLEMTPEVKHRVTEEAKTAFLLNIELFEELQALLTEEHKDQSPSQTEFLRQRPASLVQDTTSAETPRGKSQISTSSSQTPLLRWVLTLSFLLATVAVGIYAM

[5] = system: K-562R; experiment: Induction of apoptosis in human K562R cells assessed as necrotic cells at 10 uM by Annexin V staining-based flow cytometry (reference value: 0.87%); format: functional
[6] = system: Lymphocyte; experiment: Cytotoxicity against human lymphocytes assessed as decrease in cell viability at 10 uM after 24 hrs by XTT assay; format: cell-based
Procedure, shortened: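 Lymphocytes from healthy volunteers isolated on Ficoll–Paque, grown in RPMI-1640 with 10% FBS and 1% penicillin/streptomycin at 37 °C, 5% CO2, and treated 24 h at 10 μM.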

[7] = system: K-562R; experiment: Induction of apoptosis in human K562R cells assessed as early apoptotic cells at 10 uM by Annexin V staining-based flow cytometry (reference value: 8.51%); format: functional
[8] = system: K-562R; experiment: Induction of apoptosis in human K562R cells assessed as viable cells at 10 uM by Annexin V staining-based flow cytometry (reference value: 81.13%); format: functional; settings: read-out: Activity
[9] = system: K-562R; experiment: Effect on heme oxygenase 2 mRNA levels in human K562R cells at 10 uM by qRT-PCR method; format: functional, cell-based
Procedure, shortened: (§2)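 K562R cells treated 24 h at 10 μM, rinsed in cold PBS and lysed in Trizol. HO-1 and HO-2 mRNA measured by real-time PCR alongside GAPDH. Mean ± SD, four experiments in triplicate.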

[10] = molecular target: T2, Heme oxygenase 1 (Homo sapiens) (UniProt P09601); experiment: Inhibition of heme oxygenase 1 in human K562R cell lysates assessed as decrease in bilirubin formation at 10 uM after 60 mins by spectrophotometric method
T2 sequence (whole entry): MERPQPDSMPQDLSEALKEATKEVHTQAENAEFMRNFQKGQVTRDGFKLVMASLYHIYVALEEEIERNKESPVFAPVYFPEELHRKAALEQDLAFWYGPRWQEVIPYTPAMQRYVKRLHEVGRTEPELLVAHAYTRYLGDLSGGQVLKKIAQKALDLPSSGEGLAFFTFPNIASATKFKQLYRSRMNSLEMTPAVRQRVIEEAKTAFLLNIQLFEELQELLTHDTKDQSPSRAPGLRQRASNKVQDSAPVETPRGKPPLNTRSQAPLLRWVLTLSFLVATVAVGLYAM
Procedure, shortened: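 Intact K562R cells treated 24 h at 10 μM, then lysate (1 mg/mL) assayed. Mix: 20 mM Tris-HCl pH 7.4, liver biliverdin reductase 0.5–2 mg/mL, 1 mM NADPH, G6P/G6PDH, 25 μM hemin. 60 min at 37 °C in the dark, chloroform extraction, bilirubin by OD 464–530 nm. Mean ± SD, four experiments in triplicate.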

[11] = system: K-562R; experiment: Induction of apoptosis in human K562R cells assessed as late apoptotic cells at 10 uM by Annexin V staining-based flow cytometry (reference value: 9.49%); format: functional
[12] = system: K-562R; experiment: Induction of ROS production in human K562R cells at 10 uM by DCFH-DA dye based spectrofluorometric method; format: functional, cell-based
Procedure, shortened: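 K562R cells (RPMI-1640, 10% FBS, 37 °C, 5% CO2) treated 24 h at 10 μM, then probed with DCFH-DA. DCF fluorescence read at excitation 488 nm, emission 525 nm, normalized to total protein (F.I./mg protein). Mean ± SD, four experiments in triplicate.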

[13] = molecular target: T2, Heme oxygenase 1 (Homo sapiens); experiment: Inhibition of heme oxygenase 1 in human K562R cells assessed as decrease in HO-1 mRNA levels at 10 uM by qRT-PCR method; format: cell-based; procedure, shortened: as §2

Compound: Cc1ccc(N)cc1Nc1nccc(-c2cccnc2)n1
IC50 [4]: > 100 µM

Compound: COc1ccc(C(=O)Nc2ccc(C)c(Nc3nccc(-c4cccnc4)n3)c2)cc1OCCCCn1ccnc1
Activity [5]: 3.85% | Activity [6]: Non-Toxic | Activity [7]: 5.4% | viability at 10 µM [8]: 51.3% | IC50 [1]: 10.1 µM | Activity [9]: inactive | inhibition [2]: Active | inhibition [10]: Active | IC50 [3]: 18.7 µM | Activity [11]: 39.5% | Activity [12]: Active | IC50 [4]: 15.1 µM

Compound: Cc1ccc(NC(=O)c2cccc(OCCCCn3ccnc3)c2)cc1Nc1nccc(-c2cccnc2)n1
IC50 [1]: 74.6 µM | IC50 [3]: 63.4 µM | IC50 [4]: 38.5 µM

Compound: Brc1cccc(OCCCCn2ccnc2)c1
IC50 [1]: 68.3 µM | inhibition [10]: Active | IC50 [3]: 81.7 µM | Activity [12]: Active

Compound: Cc1ccc(NC(=O)c2ccc([N+](=O)[O-])c(OCCCCn3ccnc3)c2)cc1Nc1nccc(-c2cccnc2)n1
Activity [5]: 1.25% | Activity [6]: Non-Toxic | Activity [7]: 2.15% | viability at 10 µM [8]: 82.4% | IC50 [1]: 25 µM | inhibition [2]: Active | IC50 [3]: 47.6 µM | Activity [11]: 14.2% | IC50 [4]: 4.03 µM

Compound: Cc1ccc(NC(=O)c2ccc(CN3CCN(C)CC3)cc2)cc1Nc1nccc(-c2cccnc2)n1 [IMATINIB]
Activity [5]: 0.79% | Activity [7]: 6.25% | viability at 10 µM [8]: 89.4% | IC50 [1]: 1 µM | inhibition [10]: Active | IC50 [3]: 98.8 µM | Activity [11]: 3.6% | Activity [12]: inactive | inhibition [13]: inactive | IC50 [4]: > 100 µM

Compound: Cc1ccc(NC(=O)c2cc(Br)cc(OCCCCn3ccnc3)c2)cc1Nc1nccc(-c2cccnc2)n1
Activity [5]: 9.65% | Activity [6]: Non-Toxic | Activity [7]: 1.55% | viability at 10 µM [8]: 41.2% | IC50 [1]: 6.5 µM | Activity [9]: inactive | inhibition [2]: Active | inhibition [10]: Active | IC50 [3]: 19.1 µM | Activity [11]: 47.6% | Activity [12]: Active | IC50 [4]: 28.6 µM

Compound: Ic1ccc(OCCCCn2ccnc2)cc1
IC50 [1]: 69.1 µM | inhibition [10]: Active | IC50 [3]: 84.4 µM | Activity [12]: Active

Compound: Cc1ccc(NC(=O)c2ccc(OCCCCn3ccnc3)cc2)cc1Nc1nccc(-c2cccnc2)n1
IC50 [1]: 49.9 µM | IC50 [3]: 99.4 µM | IC50 [4]: 66.2 µM

Second part, led by results:

inhibition [2]: Active | IC50 [4]: 0.95 µM
Compound: Cc1ccc(NC(=O)c2ccc(Br)cc2OCCCCn2ccnc2)cc1Nc1nccc(-c2cccnc2)n1
IC50 [1]: 66.1 µM | IC50 [3]: 44.6 µM

IC50 [4]: 61.6 µM
Compound: COc1ccc(C(=O)Nc2ccc(C)c(Nc3nccc(-c4cccnc4)n3)c2)c(OCCCCn2ccnc2)c1
IC50 [1]: 58.9 µM | IC50 [3]: 46.6 µM

IC50 [4]: 38.9 µM
Compound: Cc1ccc(NC(=O)c2cc(I)ccc2OCCCCn2ccnc2)cc1Nc1nccc(-c2cccnc2)n1
IC50 [1]: 66.5 µM | IC50 [3]: 81.7 µM

inhibition [2]: Active | IC50 [4]: 74.9 µM
Compound: Cc1ccc(NC(=O)c2ccc(OCCCCn3ccnc3)c(I)c2)cc1Nc1nccc(-c2cccnc2)n1
IC50 [1]: 32.5 µM | IC50 [3]: 52.4 µM

inhibition [2]: Active | IC50 [4]: 0.92 µM
Compound: Cc1ccc(NC(=O)c2ccc(OCCCCn3ccnc3)c(Br)c2)cc1Nc1nccc(-c2cccnc2)n1
Activity [5]: 0.65% | Activity [6]: Non-Toxic | Activity [7]: 2.3% | viability at 10 µM [8]: 83.8% | IC50 [1]: 12 µM | IC50 [3]: 31.8 µM | Activity [11]: 13.15%

IC50 [4]: 15.1 µM
Compound: Cc1ccc(NC(=O)c2ccc(I)cc2OCCCCn2ccnc2)cc1Nc1nccc(-c2cccnc2)n1
IC50 [1]: 57.4 µM | IC50 [3]: 51.8 µM

inhibition [2]: Active | IC50 [4]: 56.6 µM
Compound: COc1cc(C(=O)Nc2ccc(C)c(Nc3nccc(-c4cccnc4)n3)c2)ccc1OCCCCn1ccnc1
Activity [5]: 2.9% | Activity [6]: Non-Toxic | Activity [7]: 4.4% | viability at 10 µM [8]: 60.4% | IC50 [1]: 29.5 µM | IC50 [3]: 27.1 µM | Activity [11]: 32.3%

IC50 [4]: 0.95 µM
Compound: Cc1ccc(OCCCCn2ccnc2)c(C(=O)Nc2ccc(C)c(Nc3nccc(-c4cccnc4)n3)c2)c1
IC50 [1]: 59.5 µM | IC50 [3]: 48.6 µM

IC50 [4]: 28 µM
Compound: Cc1ccc(NC(=O)c2ccccc2OCCCCn2ccnc2)cc1Nc1nccc(-c2cccnc2)n1
IC50 [1]: 47.5 µM | IC50 [3]: 83.4 µM
